In ChEMBL document CHEMBL6078622, “Enhancing outer membrane permeability of tetracycline antibiotics in P. aeruginosa using TOB-CIP conjugates” (RSC Med Chem, 2024):
Calls of active or inactive are those of the source. The rule behind the calls is not given here.

Tests used:
Pseudomonas aeruginosa [1] = experiment: Synergistic antibacterial activity against Pseudomonas aeruginosa PA095 assessed as fractional inhibitory concentration index in presence of doxycycline by checkerboard assay; assay type: functional
Pseudomonas aeruginosa [2] = experiment: Synergistic antibacterial activity against Pseudomonas aeruginosa PA100036 assessed as fractional inhibitory concentration index in presence of tigecycline by checkerboard assay; assay type: functional
Pseudomonas aeruginosa [3] = experiment: Synergistic antibacterial activity against Pseudomonas aeruginosa PA259 assessed as fractional inhibitory concentration index in presence of tigecycline by checkerboard assay; assay type: functional
Pseudomonas aeruginosa [4] = experiment: Antibacterial activity against Pseudomonas aeruginosa PA114228 assessed as minocycline MIC by CLSI based broth-microdilution method; assay type: functional
Pseudomonas aeruginosa [5] = experiment: Synergistic antibacterial activity against Pseudomonas aeruginosa PA262 in presence of minocycline by checkerboard assay; assay type: functional
Pseudomonas aeruginosa [6] = experiment: Synergistic antibacterial activity against Pseudomonas aeruginosa PA262 in presence of doxycycline by checkerboard assay; assay type: functional
Pseudomonas aeruginosa [7] = experiment: Antibacterial activity against Pseudomonas aeruginosa PA264 assessed as eravacycline MIC by CLSI based broth-microdilution method; assay type: functional
Pseudomonas aeruginosa [8] = experiment: Antibacterial activity against Pseudomonas aeruginosa PA114228 assessed as eravacycline MIC by CLSI based broth-microdilution method; assay type: functional
Pseudomonas aeruginosa [9] = experiment: Synergistic antibacterial activity against Pseudomonas aeruginosa PA101243 assessed as fractional inhibitory concentration index in presence of tigecycline by checkerboard assay; assay type: functional
Pseudomonas aeruginosa [10] = experiment: Synergistic antibacterial activity against Pseudomonas aeruginosa PA100036 in presence of doxycycline by checkerboard assay; assay type: functional
Pseudomonas aeruginosa [11] = experiment: Synergistic antibacterial activity against Pseudomonas aeruginosa PA259 assessed as fold change in doxycycline MIC by CLSI based broth-microdilution method relative to doxycycline alone; assay type: functional
Pseudomonas aeruginosa [12] = experiment: Synergistic antibacterial activity against Pseudomonas aeruginosa PAO1 assessed as fold change in tigecycline MIC by checkerboard analysis relative to Tigecycline alone; assay type: functional
HEK293 = experiment: Cytotoxicity against HEK293 cells assessed as reduction in cell viability at 7 uM; assay type: toxicity, cell-based; details: human, hek293, 7 µM
Pseudomonas aeruginosa [13] = experiment: Antibacterial activity against Pseudomonas aeruginosa PA101243 assessed as doxycycline MIC by CLSI based broth-microdilution method; assay type: functional
Pseudomonas aeruginosa [14] = experiment: Antibacterial activity against Pseudomonas aeruginosa PA259 assessed as inhibition of visible bacterial growth by CLSI based broth-microdilution method; assay type: functional
Pseudomonas aeruginosa [15] = experiment: Antibacterial activity against Pseudomonas aeruginosa PA259 assessed as minocycline MIC by CLSI based broth-microdilution method; assay type: functional
Pseudomonas aeruginosa [16] = experiment: Antibacterial activity against Pseudomonas aeruginosa PAO1 assessed as inhibition of bacterial growth by measuring fold change in MIC in presence of 10 % fetal bovine serum by CLSI protocol based assay; assay type: functional
HepG2 = experiment: Cytotoxicity against human HepG2 cells assessed as reduction in cell viability at 400 uM; assay type: functional, cell-based
Pseudomonas aeruginosa [17] = experiment: Synergistic antibacterial activity against Pseudomonas aeruginosa PA114228 assessed as fold change in doxycycline MIC by CLSI based broth-microdilution method relative to doxycycline alone; assay type: functional
Pseudomonas aeruginosa [18] = experiment: Synergistic antibacterial activity against Pseudomonas aeruginosa PA259 assessed as fractional inhibitory concentration index in presence of minocycline by checkerboard assay; assay type: functional
Pseudomonas aeruginosa [19] = experiment: Synergistic antibacterial activity against Pseudomonas aeruginosa PA262 assessed as fractional inhibitory concentration index in presence of eravacycline by checkerboard assay; assay type: functional
Pseudomonas aeruginosa [20] = experiment: Antibacterial activity against Pseudomonas aeruginosa PA101243 assessed as inhibition of visible bacterial growth by CLSI based broth-microdilution method; assay type: functional
Pseudomonas aeruginosa [21] = experiment: Synergistic antibacterial activity against Pseudomonas aeruginosa PA114228 in presence of eravacycline by checkerboard assay; assay type: functional
Pseudomonas aeruginosa [22] = experiment: Antibacterial activity against Pseudomonas aeruginosa PAO1 assessed as inhibition of visible bacterial growth by CLSI based broth-microdilution method; assay type: functional
Pseudomonas aeruginosa [23] = experiment: Antibacterial activity against Pseudomonas aeruginosa PA262 assessed as doxycycline MIC by CLSI based broth-microdilution method; assay type: functional
Pseudomonas aeruginosa [24] = experiment: Synergistic antibacterial activity against Pseudomonas aeruginosa PA114228 assessed as fractional inhibitory concentration index in presence of doxycycline by checkerboard assay; assay type: functional
Pseudomonas aeruginosa [25] = experiment: Antibacterial activity against Pseudomonas aeruginosa PA264 assessed as reduction in bacterial load incubated for 2 hrs in presence of eravacycline by time kill assay; assay type: functional, organism-based
Pseudomonas aeruginosa [26] = experiment: Antibacterial activity against Pseudomonas aeruginosa PA101243 assessed as minocycline MIC by CLSI based broth-microdilution method; assay type: functional
Acinetobacter baumannii = experiment: Antibacterial activity against Acinetobacter baumannii ATCC 17978 assessed as inhibition of visible bacterial growth by CLSI based broth-microdilution method; assay type: functional
Pseudomonas aeruginosa [27] = experiment: Antibacterial activity against Pseudomonas aeruginosa PA095 assessed as minocycline MIC by CLSI based broth-microdilution method; assay type: functional
Pseudomonas aeruginosa [28] = experiment: Antibacterial activity against Pseudomonas aeruginosa PA114228 assessed as tigecycline MIC by CLSI based broth-microdilution method; assay type: functional
Pseudomonas aeruginosa [29] = experiment: Antibacterial activity against Pseudomonas aeruginosa PA259 assessed as tigecycline MIC by CLSI based broth-microdilution method; assay type: functional
Pseudomonas aeruginosa [30] = experiment: Antibacterial activity against Pseudomonas aeruginosa PA114228 assessed as doxycycline MIC by CLSI based broth-microdilution method; assay type: functional
Pseudomonas aeruginosa [31] = experiment: Synergistic antibacterial activity against Pseudomonas aeruginosa PA200 assessed as fold change in eravacycline MIC by CLSI based broth-microdilution method relative to eravacycline alone; assay type: functional
Pseudomonas aeruginosa [32] = experiment: Synergistic antibacterial activity against Pseudomonas aeruginosa PA264 in presence of minocycline by checkerboard assay; assay type: functional
Pseudomonas aeruginosa [33] = experiment: Synergistic antibacterial activity against Pseudomonas aeruginosa PA264 assessed as fractional inhibitory concentration index in presence of minocycline by checkerboard assay; assay type: functional
Pseudomonas aeruginosa [34] = experiment: Synergistic antibacterial activity against Pseudomonas aeruginosa PA259 in presence of doxycycline by checkerboard assay; assay type: functional
Pseudomonas aeruginosa [35] = experiment: Antibacterial activity against Pseudomonas aeruginosa PA101243 assessed as eravacycline MIC by CLSI based broth-microdilution method; assay type: functional
Escherichia = experiment: Synergistic antibacterial activity against Escherichia 107115 assessed as fold change in minocycline MIC by CLSI based broth-microdilution method relative to minocycline alone; assay type: functional
Outline: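 Checkerboard combination assay against E. coli EC107115 (MDR) and EC94474 (colistin-resistant), run in biological duplicates; the fold change is the tetracycline MIC in combination relative to its MIC alone.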

Pseudomonas aeruginosa [36] = experiment: Synergistic antibacterial activity against Pseudomonas aeruginosa PA200 assessed as fold change in minocycline MIC by CLSI based broth-microdilution method relative to minocycline alone; assay type: functional
Pseudomonas aeruginosa [37] = experiment: Synergistic antibacterial activity against Pseudomonas aeruginosa PA264 assessed as fold change in minocycline MIC by CLSI based broth-microdilution method relative to minocycline alone; assay type: functional
Pseudomonas aeruginosa [38] = experiment: Synergistic antibacterial activity against Pseudomonas aeruginosa PA101243 assessed as fold change in tigecycline MIC by CLSI based broth-microdilution method relative to tigecycline alone; assay type: functional
Pseudomonas aeruginosa [39] = experiment: Synergistic antibacterial activity against Pseudomonas aeruginosa PA200 in presence of minocycline by checkerboard assay; assay type: functional
Pseudomonas aeruginosa [40] = experiment: Synergistic antibacterial activity against Pseudomonas aeruginosa PA259 assessed as fractional inhibitory concentration index in presence of eravacycline by checkerboard assay; assay type: functional
Pseudomonas aeruginosa [41] = experiment: Synergistic antibacterial activity against Pseudomonas aeruginosa PA095 assessed as fractional inhibitory concentration index in presence of tigecycline by checkerboard assay; assay type: functional

MIC (Pseudomonas aeruginosa [4]): 64 µg/mL | MIC (Pseudomonas aeruginosa [5]): 8 µg/mL | MIC (Pseudomonas aeruginosa [6]): 8 µg/mL | MIC (Pseudomonas aeruginosa [7]): 0.125 µg/mL | MIC (Pseudomonas aeruginosa [8]): 4 µg/mL | MIC (Pseudomonas aeruginosa [10]): 8 µg/mL | MIC (Pseudomonas aeruginosa [13]): 1 µg/mL | MIC (Pseudomonas aeruginosa [14]): > 128 µg/mL | MIC (Pseudomonas aeruginosa [15]): 0.25 µg/mL | MIC (Pseudomonas aeruginosa [20]): > 128 µg/mL | MIC (Pseudomonas aeruginosa [21]): 8 µg/mL | MIC (Pseudomonas aeruginosa [22]): > 128 µg/mL | MIC (Pseudomonas aeruginosa [23]): 8 µg/mL | MIC (Pseudomonas aeruginosa [26]): 2 µg/mL | MIC (Acinetobacter baumannii): > 128 µg/mL | MIC (Pseudomonas aeruginosa [27]): 1 µg/mL | MIC (Pseudomonas aeruginosa [28]): 16 µg/mL | MIC (Pseudomonas aeruginosa [29]): 0.5 µg/mL | MIC (Pseudomonas aeruginosa [30]): 32 µg/mL | MIC (Pseudomonas aeruginosa [32]): 8 µg/mL | MIC (Pseudomonas aeruginosa [34]): 8 µg/mL | MIC (Pseudomonas aeruginosa [35]): 2 µg/mL | MIC (Pseudomonas aeruginosa [39]): 8 µg/mL
Compound: Cl.Cl.Cl.Cl.Cl.Cl.NC[C@H]1O[C@H](O[C@H]2[C@H](OCCCCCCCCCCCCNC(=O)c3cn(C4CC4)c4cc(N5CCNCC5)c(F)cc4c3=O)[C@@H](O[C@H]3O[C@H](CO)[C@@H](O)[C@H](N)[C@H]3O)[C@H](N)C[C@@H]2N)[C@H](N)C[C@@H]1O
fractional inhibitory concentration index (FICI) (Pseudomonas aeruginosa [1]): 0.25 | fractional inhibitory concentration index (FICI) (Pseudomonas aeruginosa [2]): 0.002 | fractional inhibitory concentration index (FICI) (Pseudomonas aeruginosa [3]): 0.002 | fractional inhibitory concentration index (FICI) (Pseudomonas aeruginosa [9]): 0.125 | fold change (FC) (Pseudomonas aeruginosa [11]): 128 | fold change (FC) (Pseudomonas aeruginosa [12]): 64 | Activity (HEK293): Non-toxic | fold change (FC) (Pseudomonas aeruginosa [16]): >512 | Activity (HepG2): Active | fold change (FC) (Pseudomonas aeruginosa [17]): 128 | fractional inhibitory concentration index (FICI) (Pseudomonas aeruginosa [18]): 0.002 | fractional inhibitory concentration index (FICI) (Pseudomonas aeruginosa [19]): 0.062 | fractional inhibitory concentration index (FICI) (Pseudomonas aeruginosa [24]): 0.004 | Activity (Pseudomonas aeruginosa [25]): Active | fold change (FC) (Pseudomonas aeruginosa [31]): 128 | fractional inhibitory concentration index (FICI) (Pseudomonas aeruginosa [33]): 0.031 | fold change (FC) (Escherichia): 32 | fold change (FC) (Pseudomonas aeruginosa [36]): 64 | fold change (FC) (Pseudomonas aeruginosa [37]): 128 | fold change (FC) (Pseudomonas aeruginosa [38]): 4 | fractional inhibitory concentration index (FICI) (Pseudomonas aeruginosa [40]): 0.008 | fractional inhibitory concentration index (FICI) (Pseudomonas aeruginosa [41]): 0.265
